The subject of test [1] is Rattus norvegicus. The experiment in a line: Antiinflammatory activity against trinitrobenzenesulfonic acid-induced colitis in rat assessed as decrease in myeloperoxidase activity at 30 mM administered rectally QD for 6 days. The test is classed as functional, organism-based. The method in brief: (§1)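 TNBS colitis in rats: after a 24 h fast with free access to water and light ether anaesthesia, TNBS (15 mg/0.3 ml/rat in 50% aqueous ethanol) was instilled through a rectal cannula whose tip sat 8 cm proximal to the anus. From day 3, drug in PBS (500 µL; 100 or 300 µM, or sodium 5-aminosalicylate 30 mM) was given rectally once daily for 6 days, then rats were sacrificed.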

The subject of test [2] is Rattus norvegicus. Briefly: Antiinflammatory activity against trinitrobenzenesulfonic acid-induced colitis in rat assessed as healing of damaged colon at 30 mM administered rectally QD for 6 days. The test is classed as functional, organism-based. In short, it runs like this: as §1
Test [3] has as its system Rattus norvegicus. The experiment in a line: Antiinflammatory activity against trinitrobenzenesulfonic acid-induced colitis in rat assessed as decrease in CINC2 protein expression at 30 mM administered rectally QD for 6 days. The test is classed as functional, organism-based.
For test [4], the system named is HCT-116. Briefly: Inhibition of TNF-alpha-induced NF-kappaB activation in human HCT116 cells at 1 mM after 6 hrs by luciferase reporter gene assay. Type of test: cell-based. The method in brief:
(§2)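 HCT116 cells at 50-60% confluence were cotransfected (Fugene) with an NFκB-dependent firefly luciferase plasmid and CMV Renilla plasmid (4 ng). After 24 h, cells received TNF-α (1 ng/ml) plus compound for 6 h, then were lysed. Dual-luciferase read-out, firefly normalized to Renilla. IC50 came from varied concentrations.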
For orientation: Reporter assays use an easily measured gene product as a stand-in for the process of interest.

Test [5] has as its system Rattus norvegicus. Briefly: Antiinflammatory activity against trinitrobenzenesulfonic acid-induced colitis in rat assessed as decrease in COX2 protein at 30 mM administered rectally QD for 6 days. The test is classed as functional, organism-based. In short, it runs like this:
as §1

In test [6] the test system is Rattus norvegicus. Briefly: Antiinflammatory activity against trinitrobenzenesulfonic acid-induced colitis in rat assessed as healing of damaged colon administered rectally QD for 6 days. Type of test: functional, organism-based. In short, it runs like this:
as §1

Test [7] concerns Rattus norvegicus. Briefly: Antiinflammatory activity against trinitrobenzenesulfonic acid-induced colitis in rat assessed as decrease in CINC2 protein expression administered rectally QD for 6 days. Type of test: functional, organism-based.
The subject of test [8] is Rattus norvegicus. The experiment in a line: Antiinflammatory activity against trinitrobenzenesulfonic acid-induced colitis in rat assessed as healing of damaged colon at 300 uM administered rectally QD for 6 days. Type of test: functional, organism-based. In short, it runs like this:
as §1

Test [9] in a line: (§3) Inhibition of TNF-alpha-induced NF-kappaB activation in human HCT116 cells after 6 hrs by luciferase reporter gene assay. Type of test: cell-based. The settings on record: HCT-116, 6 h. The method in brief:
as §2

Test [10] has as its system HCT-116. Described as §3. The test is classed as cell-based. The method in brief:
as §2

Test [11] deals with Rattus norvegicus. The experiment in a line: Antiinflammatory activity against trinitrobenzenesulfonic acid-induced colitis in rat assessed as decrease in CINC-3 protein at 300 uM administered rectally QD for 6 days. Type of test: functional, organism-based. In short, it runs like this:
as §1

For test [12], the system named is Rattus norvegicus. The experiment in a line: Antiinflammatory activity against trinitrobenzenesulfonic acid-induced colitis in rat assessed as decrease in myeloperoxidase activity at 100 uM administered rectally QD for 6 days. Set-up: scale not given: the % may be the effect or the level left. The test is classed as functional. In short, it runs like this: as §1

For test [13], the system named is Rattus norvegicus. Briefly: Antiinflammatory activity against trinitrobenzenesulfonic acid-induced colitis in rat assessed as decrease in COX2 protein administered rectally QD for 6 days. Type of test: functional, organism-based. In short, it runs like this: as §1
Test [14] concerns Rattus norvegicus. The experiment in a line: Antiinflammatory activity against trinitrobenzenesulfonic acid-induced colitis in rat assessed as decrease in COX2 protein at 300 uM administered rectally QD for 6 days. Type of test: functional, organism-based. The method in brief: as §1
Test [15] concerns Rattus norvegicus. Briefly: Antiinflammatory activity against trinitrobenzenesulfonic acid-induced colitis in rat assessed as decrease in myeloperoxidase activity at 300 uM administered rectally QD for 6 days. Type of test: functional. More on the design: scale not given: the % may be the effect or the level left. In short, it runs like this:
as §1

Test [16] relates to RAW264.7. The experiment in a line: Inhibition of NF-kappaB-mediated iNOS protein expression in LPS-stimulated mouse RAW264.7 cells at 0.1 mM by Western blot analysis. The test is classed as cell-based. The method in brief:
(§4)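 RAW264.7 cells grown in DMEM with 10% FBS were pretreated 1 h with drug, then stimulated with LPS (1 ng/ml) for 6 h. iNOS was immunoblotted in whole-cell lysates (30-40 µg) with a polyclonal antibody, α-tubulin served as loading control, in duplicate.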
A general note: A western blot detects proteins with antibodies after separation by electrophoresis.

Test [17] relates to RAW264.7. The experiment in a line: Inhibition of NF-kappaB-mediated iNOS protein expression in LPS-stimulated mouse RAW264.7 cells at 1 to 4 mM by Western blot analysis. The test is classed as cell-based. In short, it runs like this:
(§5)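 RAW264.7 cells in DMEM with 10% FBS were pretreated with a range of drug concentrations and stimulated with LPS. iNOS was immunoblotted in whole-cell lysates (30-40 µg), α-tubulin served as loading control, in duplicate.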

Test [18] has as its system RAW264.7. The following applies: Mus musculus, 5 mM.
For test [19], the system named is RAW264.7. The settings on record: Mus musculus, 2 to 4 mM.
Test [20] concerns RAW264.7. The experiment in a line: Inhibition of NF-kappaB-mediated iNOS protein expression in LPS-stimulated mouse RAW264.7 cells at 0.5 to 2 mM by Western blot analysis. Type of test: cell-based. The method in brief: as §5
Test [21] deals with RAW264.7. The experiment in a line: Inhibition of NF-kappaB-mediated iNOS protein expression in LPS-stimulated mouse RAW264.7 cells at 0.25 mM by Western blot analysis. The test is classed as cell-based. The method in brief: as §4

This is an account of results in ChEMBL document CHEMBL1938356, “Structure-activity relationship of salicylic acid derivatives on inhibition of TNF-α dependent NFκB activity: Implication on anti-inflammatory effect of N-(5-chlorosalicyloyl)phenethylamine against experimental colitis” (Eur J Med Chem, 2012).

pIC50: −log10 of the molar value. The source made the active and inactive calls. The rule behind the calls is not given here. A value given as a limit tells only on which side of the number the result lay.

Take `Nc1ccc(O)c(C(=O)O)c1`: the outcome in test [1], in [2], in test [3] and in [5] was Active. In test [4], the inhibition result was “Active”.

Consider `O=C(NCCc1ccccc1)c1cc(Cl)ccc1O`, for which the Activity entry was “Dose-dependent effect” in test [6]; “Dose-dependent effect” in [7]; 60% in test [12]; “Dose-dependent effect” in test [13]; 35% in test [15]. Also, the outcome in [8], in test [11] and in [14] was Active. Also, the pIC50 in test [9] was 4.82. Moreover, in test [10], the inhibition entry is “Dose-dependent effect”. In addition, in [16], the inhibition result is “Active”.

With `O=C(O)c1cc(Cl)ccc1O`, the inhibition result in test [4] and in test [17] was “Active” throughout.

With `NC(=O)c1ccccc1O`, the inhibition entry in test [4] and in test [17] was “Active” each time.

On to `CN1CCN(C(=O)c2cc(Cl)ccc2O)CC1`, for which the pIC50 in test [9] is < 3.60.

As to `O=C(c1cc(Cl)ccc1O)N1CCCCC1`, the pIC50 in test [9] is < 3.60.

As for `O=C(O)c1ccccc1O`, the inhibition result in [18], in [4] and in [19] was “Active” throughout.

Take `O=C(c1cc(Cl)ccc1O)N1CCNCC1`: the pIC50 in test [9] is < 3.60.

As to `O=C(NCc1ccccc1)c1cc(Cl)ccc1O`, the pIC50 in [9] is 3.98.

For the compound `O=C(NCCCc1ccccc1)c1cc(Cl)ccc1O`, in test [9], the pIC50 was 4.77. The inhibition result in test [10] is “Dose-dependent effect”. Besides, the inhibition entry in test [16] is “Active”.

Regarding `NC(=O)c1cc(Cl)ccc1O`, the inhibition entry in [20] was “Active”.

For `CC(=O)Oc1ccccc1C(=O)O`, the inhibition result in test [4] is “Active”.

Take `CNC(=O)c1cc(Cl)ccc1O`: the pIC50 in test [9] is < 3.60.

Turning to `O=C(c1cc(Cl)ccc1O)N1CCN(c2ccccc2)CC1`, in [9], the pIC50 was < 3.60.

With `COC(=O)c1ccccc1O`, the inhibition entry in [4] is “Active”.

In the case of `O=C(O)c1cc(-c2ccc(F)cc2F)ccc1O`, the inhibition result in [4] was “Active”.

As to `O=C(O)c1cc([N+](=O)[O-])ccc1O`, the inhibition result in test [4] is “Active”.

Regarding `O=C(c1cc(Cl)ccc1O)N1CCOCC1`, in test [9], the pIC50 was < 3.60.

As to `O=C(NCCc1ccc(O)cc1)c1cc(Cl)ccc1O`, the inhibition entry in [21] is “Active”. In test [9], the pIC50 was 4.04. Further, the inhibition result in test [10] is “Dose-dependent effect”.

Compound `CCCCCCNC(=O)c1cc(Cl)ccc1O` showed a pIC50 in test [9] of 4.02.

For `CN(C)C(=O)c1cc(Cl)ccc1O`, the pIC50 in test [9] was < 3.60.

Usually pIC50 stands for the IC50 on a negative log10 scale, so that one unit is a factor of ten.
